From ChEMBL document CHEMBL2346581, “Increasing the efficiency of ligands for FK506-binding protein 51 by conformational control” (J Med Chem, 2013)

How the values were obtained:
[1] = molecular target: T1, Peptidyl-prolyl cis-trans isomerase FKBP5 (Homo sapiens, UniProt Q13451); test: Binding affinity to human FKBP51 by competitive fluorescence polarization assay
T1 sequence (Q13451 whole entry): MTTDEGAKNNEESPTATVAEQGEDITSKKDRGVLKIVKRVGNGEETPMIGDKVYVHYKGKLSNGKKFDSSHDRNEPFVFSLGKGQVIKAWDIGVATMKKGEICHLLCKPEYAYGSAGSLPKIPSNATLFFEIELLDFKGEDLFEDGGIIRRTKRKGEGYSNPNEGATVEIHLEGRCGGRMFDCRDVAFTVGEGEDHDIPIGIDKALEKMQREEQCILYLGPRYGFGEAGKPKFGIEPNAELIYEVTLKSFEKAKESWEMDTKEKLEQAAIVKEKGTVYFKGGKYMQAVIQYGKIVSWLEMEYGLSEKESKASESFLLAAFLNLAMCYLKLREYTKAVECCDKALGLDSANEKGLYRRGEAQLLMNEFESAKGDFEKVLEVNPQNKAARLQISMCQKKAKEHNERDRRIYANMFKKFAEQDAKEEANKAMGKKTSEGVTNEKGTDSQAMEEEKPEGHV
Method in brief: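 Competitive fluorescence polarization binding assay against the purified FK506-binding domain of human FKBP51, run per a previously described protocol. The read-out is K_i.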

[2] = molecular target: Peptidyl-prolyl cis-trans isomerase FKBP1A (Homo sapiens, UniProt P62942); test: Binding affinity to FKBP12 (unknown origin) by competitive fluorescence polarization assay
Chain of Peptidyl-prolyl cis-trans isomerase FKBP1A (P62942 whole entry): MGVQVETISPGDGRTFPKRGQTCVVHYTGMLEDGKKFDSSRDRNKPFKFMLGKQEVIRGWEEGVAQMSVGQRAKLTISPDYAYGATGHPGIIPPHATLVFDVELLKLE

[3] = molecular target: T2, Peptidyl-prolyl cis-trans isomerase FKBP5 (Homo sapiens) (UniProt Q13451); test: Binding affinity to FKBP51 (unknown origin) assessed as increase in [3H]-dexamethasone binding to glucocorticoid receptor
T2 sequence (whole entry): T1 sequence (Q13451 whole entry)
Method in brief: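 Reconstituted glucocorticoid receptor (GR) hormone-binding assay. GR-containing lysates were supplemented with purified FKBP51 and incubated with ³H-dexamethasone across a range of compound concentrations. Free ³H-dexamethasone was removed with charcoal–dextran, and GR-bound ³H-dexamethasone was then measured as the read-out.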

[4] = molecular target: T1, Peptidyl-prolyl cis-trans isomerase FKBP5; test: Binding affinity to human His-tagged FKBP51 FK1 domain (1 to 140) by isothermal titration calorimetric analysis

Row | Ki [1] [µM] | Ki [2] [nM] | Structure (SMILES) | Activity [3] | Kd [4] [µM]
1 | > 100 | – | COc1ccc(OCCOC(=O)C2CCCCN2C(=O)C(=O)c2cc(OC)c(OC)c(OC)c2)cc1OC (stereo not given) | – | –
2 | > 100 | – | COc1ccc(OCCOC(=O)C2CCCCN2S(=O)(=O)c2cc(Cl)cc(Cl)c2)cc1OC (stereo not given) | – | –
3 | > 100 | – | COc1ccc(OCCOC(=O)C2CCCCN2S(=O)(=O)c2ccc3ncsc3c2)cc1OC (stereo not given) | – | –
4 | 13.8 | – | COc1ccc(CC[C@@H](OC(=O)C2CCCCN2S(=O)(=O)c2cc(Cl)cc(Cl)c2)c2cccc(OCC(=O)O)c2)cc1OC (stereo not given in full) | – | –
5 | > 100 | – | CCOC(=O)C1CCCCN1S(=O)(=O)c1ccc2[nH]c(=O)sc2c1 (stereo not given) | – | –
6 | 7.6 | – | COc1ccc(OCCOC(=O)C2CCCCN2S(=O)(=O)c2ccc3[nH]c(=O)sc3c2)cc1OC (stereo not given) | Dose-dependent effect | 3.3
7 | 0.2 | – | COc1ccc(CC[C@@H](OC(=O)C2CCCCN2S(=O)(=O)c2cc(Cl)c(O)c(Cl)c2)c2cccc(OCCN3CCOCC3)c2)cc1OC (stereo not given in full) | – | –

Second part, the molecule before the results:

Row | Structure (SMILES) | Ki [1] [µM] | Ki [2] [nM] | Activity [3] | Kd [4] [µM]
8 | COc1cc2c(c(OC)c1)[C@]1(C)C3CCC[C@@H](C(=O)N1CC2)N3S(=O)(=O)c1cc(Cl)c(O)c(Cl)c1 | > 100 | 2100 | – | –
9 | COc1ccc(OCCN2CCC3CCCC(C2=O)N3S(=O)(=O)c2cc(Cl)cc(Cl)c2)cc1OC (stereo not given) | 8.8 | – | – | –
10 | COc1cc2c(c(OC)c1)[C@]1(C)C3CCC[C@@H](C(=O)N1CC2)N3C(=O)C(=O)[C@]1(C)CCCC[C@H]1C | > 100 | 2800 | – | –
11 | CCC(C)(C)C(=O)C(=O)N1C2CCC[C@H]1C(=O)N1CCc3cc(OC)cc(OC)c3[C@]21C | > 100 | 27700 | – | –
12 | COc1cc2c(c(OC)c1)[C@]1(C)C3CCC[C@@H](C(=O)N1CC2)N3S(=O)(=O)c1cc(Cl)cc(Cl)c1 | > 100 | 870 | – | –
13 | COc1ccc(OCCN2CCC3CCCC(C2=O)N3C(=O)C(=O)c2cc(OC)c(OC)c(OC)c2)cc1OC (stereo not given) | 23.7 | – | – | –
14 | C=CC[C@@H]1/C=C(\C)C[C@H](C)C[C@H](OC)[C@H]2O[C@@](O)(C(=O)C(=O)N3CCCC[C@H]3C(=O)O[C@H](/C(C)=C/[C@@H]3CC[C@@H](O)[C@H](OC)C3)[C@H](C)[C@@H](O)CC1=O)[C@H](C)C[C@@H]2OC [TACROLIMUS ANHYDROUS] | 0.08 | – | – | –
15 | COc1ccc(OCCN2CCC3CCCC(C2=O)N3S(=O)(=O)c2ccc3[nH]c(=O)sc3c2)cc1OC (stereo not given) | – | – | Dose-dependent effect | 0.36
16 | COc1ccc(OCCN2CC3CCCC(C2=O)N3S(=O)(=O)c2ccc3[nH]c(=O)sc3c2)cc1OC (stereo not given) | – | – | Dose-dependent effect | 10.5
17 | COc1cc2c(c(OC)c1)[C@]1(C)C3CCC[C@@H](C(=O)N1CC2)N3C(=O)C(=O)c1cc(OC)c(OC)c(OC)c1 | 18.1 | 500 | – | –
18 | CO[C@H]1C[C@@H]2CC[C@@H](C)[C@@](O)(O2)C(=O)C(=O)N2CCCC[C@H]2C(=O)O[C@H]([C@H](C)C[C@@H]2CC[C@@H](O)[C@H](OC)C2)CC(=O)[C@H](C)/C=C(\C)[C@@H](O)[C@@H](OC)C(=O)[C@H](C)C[C@H](C)/C=C/C=C/C=C/1C [SIROLIMUS] | 0.003 | – | – | –
19 | CCC(C)(C)C(=O)C(=O)N1CCCCC1C(=O)O[C@H](CCc1ccc(OC)c(OC)c1)c1cccc(OCC(=O)O)c1 (stereo not given in full) | 2.7 | – | – | –
20 | COc1ccc(OCCN2CC3CCCC(C2=O)N3S(=O)(=O)c2cc(Cl)cc(Cl)c2)cc1OC (stereo not given) | 1.2 | – | – | –
21 | CCN1CC2CCCC(C1=O)N2C(=O)C(=O)c1cc(OC)c(OC)c(OC)c1 (stereo not given) | > 100 | – | – | –
